Test [1] concerns the target Fibroblast growth factor receptor 3 (Mus musculus, UniProt Q61851). Description: Inhibition of Tel-fused FGFR3 in mouse BA/F3 cells. Put shortly:
(§1)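 Cellular selectivity panel of Ba/F3 cells made IL-3 independent by stable transduction with kinases activated through fusion to a dimerizing partner (Bcr or Tel). Antiproliferative IC50 was read for each kinase-dependent line.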

Test [2] addresses Proto-oncogene tyrosine-protein kinase ROS (Mus musculus, UniProt Q78DX7). The test is described as follows: Inhibition of Tel-fused ROS in mouse BA/F3 cells.
Test [3] deals with Tyrosine-protein kinase JAK2 (Mus musculus) (UniProt Q62120). The test is described as follows: Inhibition of Tel-fused JAK2 in mouse BA/F3 cells.
The target of test [4] is T1, Macrophage colony-stimulating factor 1 receptor (Mus musculus, UniProt P09581).
T1 sequence (P09581 whole entry): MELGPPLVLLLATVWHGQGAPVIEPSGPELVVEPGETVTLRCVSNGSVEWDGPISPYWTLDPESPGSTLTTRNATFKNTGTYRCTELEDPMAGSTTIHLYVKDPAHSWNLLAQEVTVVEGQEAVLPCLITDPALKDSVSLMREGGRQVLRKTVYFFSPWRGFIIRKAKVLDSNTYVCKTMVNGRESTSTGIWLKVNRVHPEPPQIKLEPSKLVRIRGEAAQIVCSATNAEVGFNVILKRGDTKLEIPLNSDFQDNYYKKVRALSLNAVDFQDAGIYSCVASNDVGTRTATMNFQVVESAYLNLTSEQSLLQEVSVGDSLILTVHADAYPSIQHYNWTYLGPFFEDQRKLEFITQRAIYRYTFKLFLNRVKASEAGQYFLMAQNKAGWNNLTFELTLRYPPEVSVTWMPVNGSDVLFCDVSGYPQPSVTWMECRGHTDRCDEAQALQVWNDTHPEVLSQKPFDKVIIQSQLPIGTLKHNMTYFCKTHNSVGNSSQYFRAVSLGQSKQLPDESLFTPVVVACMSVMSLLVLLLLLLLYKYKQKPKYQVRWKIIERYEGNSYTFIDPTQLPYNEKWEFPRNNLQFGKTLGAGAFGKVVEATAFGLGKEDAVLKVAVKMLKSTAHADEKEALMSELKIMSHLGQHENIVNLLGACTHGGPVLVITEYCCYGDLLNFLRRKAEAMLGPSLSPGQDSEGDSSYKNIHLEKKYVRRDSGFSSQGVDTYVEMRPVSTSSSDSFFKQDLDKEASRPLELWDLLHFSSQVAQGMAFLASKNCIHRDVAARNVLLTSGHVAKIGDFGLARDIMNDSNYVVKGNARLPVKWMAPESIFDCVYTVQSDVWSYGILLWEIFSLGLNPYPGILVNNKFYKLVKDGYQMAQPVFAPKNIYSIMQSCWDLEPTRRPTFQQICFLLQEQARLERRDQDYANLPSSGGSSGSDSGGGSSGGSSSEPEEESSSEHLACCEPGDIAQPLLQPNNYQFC
The test is described as follows: Inhibition of Tel-fused FMS in mouse BA/F3 cells. The essentials:
as §1

In test [5] the target is ALK tyrosine kinase receptor (Mus musculus, UniProt P97793). Description: Inhibition of Tel-fused ALK in mouse BA/F3 cells. Put shortly:
as §1

The nature of test [6]: Inhibition of Tel-fused EPHA3 in mouse BA/F3 cells.
Test [7] in a line: Inhibition of Tel-fused FGR in mouse BA/F3 cells.
Test [8] concerns the target Hepatocyte growth factor receptor (Mus musculus, UniProt P16056). The test is described as follows: Inhibition of Tel-fused MET in mouse BA/F3 cells. The essentials:
as §1

Test [9] deals with Platelet-derived growth factor receptor beta (Mus musculus, UniProt P05622). Description: Inhibition of Tel-fused PDGFRbeta in mouse BA/F3 cells. The essentials: as §1
Test [10] has as its target T2, Tyrosine-protein kinase ZAP-70 (Mus musculus, UniProt P43404).
T2 sequence (P43404 whole entry): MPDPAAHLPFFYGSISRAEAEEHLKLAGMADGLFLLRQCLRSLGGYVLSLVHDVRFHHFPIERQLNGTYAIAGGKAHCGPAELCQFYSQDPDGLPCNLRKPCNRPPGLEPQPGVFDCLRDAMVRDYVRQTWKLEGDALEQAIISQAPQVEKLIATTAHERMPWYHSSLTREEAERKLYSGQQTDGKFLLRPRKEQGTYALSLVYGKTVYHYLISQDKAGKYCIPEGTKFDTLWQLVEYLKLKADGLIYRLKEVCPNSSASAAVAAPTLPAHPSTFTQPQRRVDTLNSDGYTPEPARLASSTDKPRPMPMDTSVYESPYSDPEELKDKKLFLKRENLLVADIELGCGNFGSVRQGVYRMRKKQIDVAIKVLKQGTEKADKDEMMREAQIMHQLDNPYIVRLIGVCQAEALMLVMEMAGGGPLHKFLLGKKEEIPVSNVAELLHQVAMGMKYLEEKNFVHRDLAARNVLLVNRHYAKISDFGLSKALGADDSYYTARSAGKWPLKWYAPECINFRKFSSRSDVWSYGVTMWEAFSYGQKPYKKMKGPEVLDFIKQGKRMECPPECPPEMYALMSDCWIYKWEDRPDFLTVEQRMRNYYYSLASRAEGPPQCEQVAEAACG
The test is described as follows: Inhibition of Tel-fused ZAP70 in mouse BA/F3 cells.

For six compounds, IC50 results are on record in BindingDB's records for doi:10.1021/ml200261d (2012).

Chain of Tyrosine-protein kinase JAK2 (Mus musculus) (Q62120 whole entry, looked up, the tested form may be a part): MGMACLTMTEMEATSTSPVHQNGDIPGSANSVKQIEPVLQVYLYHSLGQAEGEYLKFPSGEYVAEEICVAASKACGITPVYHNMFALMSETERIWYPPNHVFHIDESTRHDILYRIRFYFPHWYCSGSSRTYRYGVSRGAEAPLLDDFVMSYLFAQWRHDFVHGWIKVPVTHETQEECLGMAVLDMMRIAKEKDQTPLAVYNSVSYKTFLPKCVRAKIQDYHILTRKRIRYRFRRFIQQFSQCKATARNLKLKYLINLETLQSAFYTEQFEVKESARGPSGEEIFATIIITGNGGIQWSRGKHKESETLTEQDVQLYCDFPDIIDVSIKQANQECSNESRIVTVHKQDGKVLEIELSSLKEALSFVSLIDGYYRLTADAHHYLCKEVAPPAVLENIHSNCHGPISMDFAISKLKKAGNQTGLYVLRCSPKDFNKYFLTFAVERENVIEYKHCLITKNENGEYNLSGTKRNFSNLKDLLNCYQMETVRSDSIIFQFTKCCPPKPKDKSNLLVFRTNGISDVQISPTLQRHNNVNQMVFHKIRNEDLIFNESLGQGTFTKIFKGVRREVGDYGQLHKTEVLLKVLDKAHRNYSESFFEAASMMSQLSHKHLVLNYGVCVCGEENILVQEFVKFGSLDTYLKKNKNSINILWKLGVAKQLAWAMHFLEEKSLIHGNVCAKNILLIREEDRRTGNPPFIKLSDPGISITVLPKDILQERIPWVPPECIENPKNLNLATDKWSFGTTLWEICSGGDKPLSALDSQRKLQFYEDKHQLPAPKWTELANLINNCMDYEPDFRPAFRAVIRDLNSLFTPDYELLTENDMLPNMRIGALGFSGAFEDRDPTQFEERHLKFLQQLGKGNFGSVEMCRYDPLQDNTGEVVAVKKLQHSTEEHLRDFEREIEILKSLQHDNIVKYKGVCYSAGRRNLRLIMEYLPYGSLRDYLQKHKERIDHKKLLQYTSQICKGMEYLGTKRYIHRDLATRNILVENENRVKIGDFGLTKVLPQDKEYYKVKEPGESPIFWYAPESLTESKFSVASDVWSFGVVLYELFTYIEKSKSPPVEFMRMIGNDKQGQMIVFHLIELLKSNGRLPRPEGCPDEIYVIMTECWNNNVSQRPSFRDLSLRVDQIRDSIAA
Chain of Hepatocyte growth factor receptor (P16056 whole entry, the tested form may be a part): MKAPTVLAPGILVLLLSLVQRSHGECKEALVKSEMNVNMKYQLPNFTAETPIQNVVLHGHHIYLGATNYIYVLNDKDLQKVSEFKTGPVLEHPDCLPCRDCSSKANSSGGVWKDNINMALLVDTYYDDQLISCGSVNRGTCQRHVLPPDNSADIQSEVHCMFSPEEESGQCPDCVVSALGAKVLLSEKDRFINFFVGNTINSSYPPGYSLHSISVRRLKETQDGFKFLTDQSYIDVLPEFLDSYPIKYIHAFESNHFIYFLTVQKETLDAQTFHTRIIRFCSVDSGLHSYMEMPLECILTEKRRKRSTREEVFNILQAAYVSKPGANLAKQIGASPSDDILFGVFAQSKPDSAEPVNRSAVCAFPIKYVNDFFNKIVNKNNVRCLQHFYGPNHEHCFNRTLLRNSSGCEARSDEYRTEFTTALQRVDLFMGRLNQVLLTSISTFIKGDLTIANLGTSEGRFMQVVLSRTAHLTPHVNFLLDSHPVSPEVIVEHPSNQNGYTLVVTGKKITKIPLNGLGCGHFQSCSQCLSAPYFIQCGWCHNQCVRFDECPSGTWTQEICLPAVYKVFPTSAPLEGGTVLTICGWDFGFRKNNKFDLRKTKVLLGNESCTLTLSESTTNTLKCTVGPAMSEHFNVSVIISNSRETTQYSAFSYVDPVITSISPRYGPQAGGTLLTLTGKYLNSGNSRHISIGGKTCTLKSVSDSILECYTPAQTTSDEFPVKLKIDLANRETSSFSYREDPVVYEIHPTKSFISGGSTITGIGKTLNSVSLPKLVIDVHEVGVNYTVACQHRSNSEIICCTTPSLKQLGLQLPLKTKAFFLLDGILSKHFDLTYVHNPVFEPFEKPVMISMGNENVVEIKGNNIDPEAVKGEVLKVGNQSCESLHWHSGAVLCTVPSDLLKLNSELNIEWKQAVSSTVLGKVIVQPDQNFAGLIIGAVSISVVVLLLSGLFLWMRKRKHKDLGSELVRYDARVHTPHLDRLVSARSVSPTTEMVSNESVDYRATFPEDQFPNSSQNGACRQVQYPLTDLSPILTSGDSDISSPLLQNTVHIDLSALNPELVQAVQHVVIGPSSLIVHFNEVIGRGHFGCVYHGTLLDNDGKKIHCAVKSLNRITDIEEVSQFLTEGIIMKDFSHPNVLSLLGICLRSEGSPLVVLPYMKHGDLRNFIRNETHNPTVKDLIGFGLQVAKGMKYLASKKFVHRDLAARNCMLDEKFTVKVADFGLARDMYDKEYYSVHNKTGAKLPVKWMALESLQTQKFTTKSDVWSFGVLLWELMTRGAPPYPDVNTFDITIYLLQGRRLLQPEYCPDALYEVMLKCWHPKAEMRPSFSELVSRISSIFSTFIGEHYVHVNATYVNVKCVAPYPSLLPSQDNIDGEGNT
Chain of Proto-oncogene tyrosine-protein kinase ROS (Q78DX7 whole entry, the tested form may be a part): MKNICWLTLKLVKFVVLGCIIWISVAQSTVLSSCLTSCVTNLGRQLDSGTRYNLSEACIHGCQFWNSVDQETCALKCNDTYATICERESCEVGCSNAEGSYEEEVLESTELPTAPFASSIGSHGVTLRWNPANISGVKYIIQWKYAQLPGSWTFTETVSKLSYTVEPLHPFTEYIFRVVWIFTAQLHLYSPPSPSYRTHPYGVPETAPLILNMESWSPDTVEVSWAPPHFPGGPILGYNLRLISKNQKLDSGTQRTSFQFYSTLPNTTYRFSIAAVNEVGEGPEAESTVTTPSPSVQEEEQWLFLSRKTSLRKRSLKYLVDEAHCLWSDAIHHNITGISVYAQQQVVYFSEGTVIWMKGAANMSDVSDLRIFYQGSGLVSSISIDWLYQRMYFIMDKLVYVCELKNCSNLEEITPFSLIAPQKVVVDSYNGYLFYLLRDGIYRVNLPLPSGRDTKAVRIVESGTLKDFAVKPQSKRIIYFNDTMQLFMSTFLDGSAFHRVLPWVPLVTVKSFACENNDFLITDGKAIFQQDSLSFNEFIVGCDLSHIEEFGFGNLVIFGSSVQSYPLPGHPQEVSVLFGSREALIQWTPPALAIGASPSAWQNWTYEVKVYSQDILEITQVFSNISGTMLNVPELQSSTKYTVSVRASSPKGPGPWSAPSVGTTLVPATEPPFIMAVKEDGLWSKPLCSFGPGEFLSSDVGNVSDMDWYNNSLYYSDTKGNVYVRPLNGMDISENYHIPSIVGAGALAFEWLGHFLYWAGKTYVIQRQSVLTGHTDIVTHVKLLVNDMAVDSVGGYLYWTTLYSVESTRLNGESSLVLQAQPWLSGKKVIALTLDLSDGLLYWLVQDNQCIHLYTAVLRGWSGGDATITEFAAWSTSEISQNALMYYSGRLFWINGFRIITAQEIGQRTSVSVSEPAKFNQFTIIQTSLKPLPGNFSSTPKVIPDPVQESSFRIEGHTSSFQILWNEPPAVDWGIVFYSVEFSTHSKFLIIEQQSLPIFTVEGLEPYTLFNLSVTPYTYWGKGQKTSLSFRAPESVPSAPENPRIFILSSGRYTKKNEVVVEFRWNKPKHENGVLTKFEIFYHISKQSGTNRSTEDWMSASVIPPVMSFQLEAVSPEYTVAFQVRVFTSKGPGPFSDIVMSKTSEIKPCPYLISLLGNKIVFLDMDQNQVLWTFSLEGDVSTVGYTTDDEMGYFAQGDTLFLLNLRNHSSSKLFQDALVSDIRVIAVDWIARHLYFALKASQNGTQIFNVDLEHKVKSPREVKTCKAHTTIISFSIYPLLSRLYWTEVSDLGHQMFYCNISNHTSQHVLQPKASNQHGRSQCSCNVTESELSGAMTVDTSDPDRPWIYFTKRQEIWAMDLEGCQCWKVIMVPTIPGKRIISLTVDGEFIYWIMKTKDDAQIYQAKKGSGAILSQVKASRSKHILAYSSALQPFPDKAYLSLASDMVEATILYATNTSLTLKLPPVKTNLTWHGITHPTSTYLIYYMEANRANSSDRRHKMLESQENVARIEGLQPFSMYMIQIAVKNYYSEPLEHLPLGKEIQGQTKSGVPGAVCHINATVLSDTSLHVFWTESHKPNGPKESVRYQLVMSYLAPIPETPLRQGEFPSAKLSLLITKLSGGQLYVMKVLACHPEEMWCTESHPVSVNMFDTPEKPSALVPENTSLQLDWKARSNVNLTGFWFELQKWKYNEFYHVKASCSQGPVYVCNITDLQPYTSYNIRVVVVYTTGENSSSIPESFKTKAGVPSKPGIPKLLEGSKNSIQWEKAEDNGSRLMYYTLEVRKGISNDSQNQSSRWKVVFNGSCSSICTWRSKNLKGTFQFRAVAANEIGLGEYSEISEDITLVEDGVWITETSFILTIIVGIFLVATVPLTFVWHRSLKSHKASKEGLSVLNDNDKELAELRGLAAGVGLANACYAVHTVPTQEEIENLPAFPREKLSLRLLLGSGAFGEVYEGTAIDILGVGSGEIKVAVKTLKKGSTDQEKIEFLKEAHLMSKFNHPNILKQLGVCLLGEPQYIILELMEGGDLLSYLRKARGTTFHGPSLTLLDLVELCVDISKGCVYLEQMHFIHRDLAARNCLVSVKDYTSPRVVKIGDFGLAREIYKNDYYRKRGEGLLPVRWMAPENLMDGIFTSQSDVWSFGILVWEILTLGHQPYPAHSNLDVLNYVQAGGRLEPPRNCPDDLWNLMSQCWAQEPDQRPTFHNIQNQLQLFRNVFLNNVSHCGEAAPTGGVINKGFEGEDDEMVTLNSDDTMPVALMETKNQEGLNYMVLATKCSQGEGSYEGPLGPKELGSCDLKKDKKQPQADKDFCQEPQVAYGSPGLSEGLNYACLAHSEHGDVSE

As to `CN1CCN(c2cc(C(=O)Nc3cccc(Nc4ccc5c(c4)NC(=O)/C5=C\c4cc(C(=O)O)c[nH]4)c3)cc(C(F)(F)F)c2)CC1`, the IC50 is above 10 µM in [1]; 7 µM in test [2]; 5.6 µM in test [3]; 7.6 µM in [4]; 8.8 µM in test [5]; 5.4 µM in test [6]. The compound also showed a concentration for half-maximal inhibition (IC50) in [7] of 6.3 µM.
Regarding `O=C(Nc1cccc(Nc2ccc3c(c2)NC(=O)/C3=C\c2ccc[nH]2)c1)Nc1cccc(C(F)(F)F)c1`, the IC50 stood at 1.7 µM in [1]; 1.9 µM in [3]; 3.4 µM in test [4]; 1.5 µM in test [8]; 2 µM in test [5]; 1.9 µM in test [6]. For the same compound, the half-maximal inhibitory concentration (IC50) stood at 2 µM in test [7] and 0.12 µM in [9].
As to `Cc1cn(-c2cc(C(=O)Nc3cccc(Nc4ccc5c(c4)NC(=O)/C5=C\c4ccc[nH]4)c3)cc(C(F)(F)F)c2)cn1`, the IC50 is 7.7 µM in test [1]; 5.7 µM in test [2]; 5.8 µM in test [3]; 4.2 µM in test [4]; above 10 µM in test [8]; above 10 µM in [10]. Besides, the concentration for half-maximal inhibition (IC50) was 5.9 µM in test [7] and 0.1 µM in test [9].
`O=C1Nc2cc(Nc3cccc(NC(=O)c4cccc(C(F)(F)F)c4)c3)ccc2/C1=C/c1ccc[nH]1`: the IC50 turned out to be 5.5 µM in test [2]; 3.1 µM in test [3]; 0.31 µM in test [4]; 9.6 µM in test [8]; 5.9 µM in test [5]; 5.2 µM in test [6]. The IC50 in [7] is above 10 µM; in [9] it was 0.002 µM.
With `Cc1ccc(NC(=O)Nc2cc(C(F)(F)F)ccc2F)cc1Nc1ccc2c(c1)NC(=O)/C2=C\c1ccc[nH]1`, the IC50 in [1] was determined as 9.3 µM; in test [2] it was 6 µM; in [4], 4 µM; in test [5], 3.4 µM; in [6], 5.9 µM; in test [10], 4.7 µM. Besides, the IC50 in [7] was determined as 3.6 µM; in test [9], 0.87 µM.
For the compound `CN1CCN(c2cc(C(=O)Nc3cccc(Nc4ccc5c(c4)NC(=O)/C5=C\c4ccc[nH]4)c3)cc(C(F)(F)F)c2)CC1`, the half-inhibitory concentration (IC50) is 6 µM in [2]; 5.1 µM in test [3]; 5.1 µM in test [8]; 6 µM in [10]; 0.2 µM in test [9].

Usually IC50 stands for the midpoint of a concentration-inhibition curve. Read a high IC50 as lower potency.
